This is a sample that favours compounds with a hit; in the whole collection about 2.8% have one here.
NPY-Y2 PAM-ag: potentiates or activates human NPY-Y2 receptor; cells expressing NPY-Y2, potentiator/agonist read-out; activation, % at 3.6 µM; P49146; 220,000 tested, 0.45% active; in the data active = activation above about 27%;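 also: cells stimulated with NPY near EC25 plus isoproterenol at EC100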
Target sequence (P49146 whole entry, looked up): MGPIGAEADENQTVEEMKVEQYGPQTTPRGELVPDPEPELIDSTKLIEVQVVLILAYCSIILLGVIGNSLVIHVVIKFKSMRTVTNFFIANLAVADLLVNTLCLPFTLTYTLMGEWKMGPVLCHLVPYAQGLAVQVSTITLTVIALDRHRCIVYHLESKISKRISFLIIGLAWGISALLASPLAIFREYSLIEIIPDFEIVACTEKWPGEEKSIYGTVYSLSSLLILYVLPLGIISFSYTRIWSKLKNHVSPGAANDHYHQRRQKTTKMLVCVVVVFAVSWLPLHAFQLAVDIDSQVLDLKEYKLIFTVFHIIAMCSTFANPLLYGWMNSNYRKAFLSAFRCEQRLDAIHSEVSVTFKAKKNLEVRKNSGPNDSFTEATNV
NPY-Y1 antag: NPY-Y1 (human) receptor antagonism; inhibition, % at 3.6 µM; 200,000 tested, 1% active; HEK293-CNG Y1 cells, membrane potential fluorescence; NPY at EC95, then isoproterenol;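 active = inhibition above the campaign mean inhibition of all tested compounds plus 3 SD, cut at about 20% in these data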
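Assay system: HEK293 Y1/CNG channel cell line; Doses: single compound dose of 3.6 µM, 0.4% DMSO; Timing: dye 3 h, compound 60 min room temperature, stimulation 45 min; Technique: Membrane-potential fluorescent dye readout; Measure: % inhibition of NPY effect.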
EP2 modulator: EP2 receptor (human) modulation; 260,000 tested, 0.83% active; P43116; induction, % at 25 µM; EP2-expressing cells, cAMP HTRF FRET, PGE2 co-stimulation;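 active = compounds whose cAMP rise, as percent of the full-agonist control response, exceeds 60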;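 also: rat C6 glioma line stably carrying human EP2 under a CMV promoter; the protocol text gives 20 µM as final concentration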
NPY Y2 blocker: blocks the human neuropeptide Y Y2 receptor; NPY-Y2 expressing cells, antagonist mode; inhibition, % at 2.7 µM; 140,000 tested, 0.99% active; AID 793; in the data active = inhibition above about 17%
EP2 antag: inhibitors of human EP2 prostaglandin E2 receptor | P43116 | C6 glioma cells expressing human EP2, cAMP TR-FRET; cells stimulated with saturating PGE2 | inhibition, % at 25 µM | 260,000 tested, 0.52% active;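 active = percent inhibition above 40 after rounding to a whole number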;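 also: rat C6 glioma host cells with rolipram phosphodiesterase inhibitor present; the protocol text gives 20 µM as final concentration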
NPY-Y1 PAM-ag: human NPY-Y1 potentiation or agonism, primary screen | P25929 | NPY-Y1 expressing cells, potentiator/agonist activation | activation, % at 3.6 µM | 220,000 tested, 0.37% active | AID 1304; in the data active = activation above about 33%, passing the limit was not always enough;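 also: cells stimulated with NPY at EC10 then isoproterenol at EC100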
Hits are given with their value; 0 = inactive; - = not tested or not shown; ! = not confirmed by another sample.

SMILES	NPY-Y2 PAM-ag	NPY-Y1 antag	EP2 modulator	NPY Y2 blocker	EP2 antag	NPY-Y1 PAM-ag
O=C(Cn1nc(-c2ccccc2)ccc1=O)Nc1ccc(N2CCN(C(=O)c3ccccc3)CC2)cc1	33	0	0	0	0	0
CCOc1ccc(NC(=O)C(=S)NC2CCCCC2)cc1	0	0	0	-	0	0
Cc1ccc(C)c2[nH]c(=O)c(C(c3nnnn3CCc3ccccc3)N3CCCCC3)cc12 (centres undefined)	-	-	85	-	0	-
COc1ccccc1N(C(=O)c1ccco1)C(C(=O)NC1CCCC1)c1ccccc1F (centres undefined)	-	-	0	-	0	-
O=C(O)c1snc2c(=O)[nH]cnc12	-	-	0	-	0	-
Fc1ccccc1C1c2[nH]c3ccccc3c2CCN1Cc1ccoc1 (centres undefined)	0	0	64	-	0	0
COc1cccc(Nc2nc3ccccc3nc2NS(=O)(=O)c2cccs2)c1	43	0	0	0	0	78
Cc1ccc(CNC(=O)c2cc3c(=O)n4ccccc4nc3n(Cc3ccco3)c2=N)cc1	-	-	-	-	0	-
COc1ccc(-c2nnc(SCC(=O)c3cc(OC)ccc3OC)o2)cc1	-	-	0	-	0	-
FC(F)(F)c1ccc(N=Cc2sc(N3CCOCC3)nc2-c2ccccc2)cc1	0	0	0	0	46	0
OC1(C(O)(c2ccc(-c3ccccc3)cc2)c2ccc(-c3ccccc3)cc2)CCCCC1	-	-	0	-	43	-
CCN(CC)c1ccc(NC(=O)COC(=O)CSc2ccc(Br)cc2C)cc1	0	0	0	0	0	0
N#C/C(=C\c1ccc(Cl)cc1)c1nc(-c2ccco2)cs1	0	0	0	0	0	0
CN(C)Cc1nc2ccccc2c(=O)n1Cc1nc(-c2cccc([N+](=O)[O-])c2)cs1	0	0	0	-	0	0
Cc1[nH]c2ccccc2c1/C=N/Nc1ccc([N+](=O)[O-])cc1	56	0	0	0	0	65
CCc1nc(NCC2CCCO2)c(C#N)c2c1COC(C)(C)C2 (centres undefined)	0	0	0	0	0	0
CCCCCCCc1nc2c(=O)n(C)c3ccccc3c2o1	0	0	70	0	0	0
CC(C)(C)NCC(O)COCc1ccc(Cl)cc1 (centres undefined)	68	0	0	0	0	73
C[C@H](CCC(=O)O)[C@H]1CC[C@H]2[C@@H]3[C@@H](O)C[C@H]4C[C@@H](O)CC[C@]4(C)[C@H]3C[C@@H](O)[C@]12C	-	-	0	-	45	-
Cc1cc2c(cc3c(=O)n(CC(=O)NCC4CC4)nc(C)n32)s1	-	-	0	-	-	-
COc1ccccc1CN(Cc1cc2cc(C)ccc2[nH]c1=O)Cc1nnnn1C1CCCC1	-	-	65	-	0	-
O=C(NC1CCCCC1)C(c1cccs1)N(Cc1cccs1)C(=O)c1cccs1 (centres undefined)	0	41	0	18	0	0
Cc1nn(CC(=O)Nc2ccc(N(C)C)cc2)c(=O)c2cc3sccc3n12	-	-	0	-	-	-
COc1cc(C(=O)NCCNc2nc(C)nc3sc4c(c23)CCCC4)cc(OC)c1OC	-	-	0	-	0	-
O=C(O)c1ccccc1-c1ccccc1C(=O)Nc1ccc2c(c1)Cc1cc(F)ccc1-2	-	-	0	-	43	-
SMILES	NPY-Y2 PAM-ag	NPY-Y1 antag	EP2 modulator	NPY Y2 blocker	EP2 antag	NPY-Y1 PAM-ag
CC(C1CC2CCC1C2)n1c(COc2ccccc2F)nnc1SCC(N)=O (centres undefined)	0	0	0	0	0	0
CSc1ncc(CN2CCc3c([nH]c4ccccc34)C2c2cccc(C)n2)cn1 (centres undefined)	0	-	0	-	0	0
Fc1ccc(CNc2c(-c3ccco3)nc3cnccn23)cc1	-	-	0	-	0	-
Cc1ccccc1NC(=S)N(Cc1cccs1)C1CCCCC1	0	0	0	-	0	0
CC(=O)C1CC(CC(=O)N[C@H](C)Cn2nnc3ccccc32)C1(C)C (some centres undefined)	-	-	0	-	0	-
Cc1cc(C(C)(C)C)oc1C(=O)N(CC(=O)NC1CCCC1)Cc1ccccc1Cl	0	26	0	27	0	0
COc1cccc(NC(=O)c2c(NC(=O)c3ccccc3OC)sc(C)c2C)c1	-	-	0	-	0	-
COc1ccccc1C1(O)CCN(Cc2cnn(-c3ccc(F)cc3)c2)CC1	-	-	0	-	0	-
